The values below come from ChEMBL document CHEMBL4251598, “Development of novel bis-pyrazole derivatives as antitumor agents with potent apoptosis induction effects and DNA damage” (Eur J Med Chem, 2018).

Active and inactive are the calls of the source. No cut-off for these calls is given here.

The test system of assay [1] is SMMC-7721. Briefly: Antiproliferative activity against human SMMC7721 cells after 72 hrs by MTT assay. To be noted: SMMC-7721, 72 h. Format: functional, cell-based. The procedure, abridged:
(§1)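 Cells in DMEM with 10% FBS, 10^4 cells/mL, adhered overnight at 37 °C, 5% CO2. Treated in triplicate with a range of concentrations for 72 h. MTT (5 mg/mL solution) added for the last 4 h, formazan dissolved in DMSO, absorbance read at 570 nm. IC50 calculated from percent inhibition. Mean ± SD of three independent experiments.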
In general terms: Tetrazolium assays rely on reduction of a dye to a coloured formazan, in cell work by metabolically active cells.

Assay [2] has as its system SGC-7901. Nature of the assay: Antiproliferative activity against human SGC7901 cells after 72 hrs by MTT assay. As to conditions: SGC-7901, 72 h. Format: functional, cell-based. The procedure, abridged:
as §1

Assay [3] relates to HCT-116. Briefly: Antiproliferative activity against human HCT116 cells after 72 hrs by MTT assay. Format: functional, cell-based. To be noted: HCT-116, 72 h. The procedure, abridged:
as §1

Assay [4] has as its system SMMC-7721. Nature of the assay: Antiproliferative activity against human SMMC7721 cells assessed as inhibition of cell proliferation at 25 uM after 72 hrs by MTT assay relative to control. Format: functional. To be noted: SMMC-7721, 72 h. The procedure, abridged: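 Cells in DMEM with 10% FBS, plated at 10^4 cells/mL, adhered overnight. Treated at 25 μM for 72 h. MTT added for the last 4 h, formazan dissolved in DMSO, A570 read. Inhibition expressed as percent of untreated. Mean + SD from three separate measurements.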

For assay [5], the system named is PC-3. Nature of the assay: Induction of apoptosis in human PC3 cells. In kind it is functional, cell-based.
The subject of assay [6] is SMMC-7721. Nature of the assay: Induction of apoptosis in human SMMC7721 cells assessed as apoptotic cells at 3.2 uM after 72 hrs by FITC-Annexin-V/7AAD/propidium iodide staining based flow cytometry relative to control. Format: functional. The gist of the method:
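SMMC-7721 cells cultured overnight, then treated in triplicate with 0.2, 0.8 or 3.2 μM, vehicle, or ADM (3.2 μM) for 72 h. Stained with annexin V and PI (methods section: APC-annexin V/7-AAD) for 15 min at room temperature. Mean ± SD of three independent experiments.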
(A flow cytometer gives signals particle by particle.)

In assay [7] the test system is SMMC-7721. Briefly: Induction of DNA double stranded breaks in human SMMC7721 cells assessed as increase in H2AX phosphorylation at S139 at 0.8 uM after 72 hrs by Western blot analysis. Format: functional, cell-based. The gist of the method:
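SMMC-7721 cells treated with vehicle, compound at 0.2, 0.8 or 3.2 μM, or ADM for 72 h. Lysates immunoblotted for H2AX pS139, p-p53 (Ser15), total p53 and β-actin, with ECL detection. Signals quantified by densitometry relative to β-actin, mean ± SD of three experiments.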
(Immunoblotting shows a protein as a band on a membrane.)

One may read the IC50 as the point on the concentration scale where inhibition reaches its midpoint. Low readings indicate inhibition by little substance, high ones a need for much substance. By inhibition is commonly meant the drop in the measured response relative to a control, in per cent. Take `Cc1ccc(Oc2c(/C=N\OCc3c(Cl)c(-c4ccc(Cl)cc4)nn3C)c(C)nn2C)cc1`: the results for the IC50 in assay [1], in assay [2] and in assay [3] were 5.84 µM, 3.73 µM and 2.85 µM, respectively. The inhibition at 25 µM in assay [4] came out at 80%.

Turning to `CCc1nn(C)c(CO/N=C\c2c(C)nn(C)c2Oc2ccccc2OC(F)(F)F)c1Cl`, the inhibition at 25 µM in assay [4] is below 80%.

Consider `COc1ccc(Oc2c(/C=N\OCc3c(Cl)c(-c4ccc(F)cc4)nn3C)c(C)nn2C)cc1`, for which the IC50 in assay [1] worked out at 2.05 µM; in assay [2], 2.84 µM; in assay [3] it was 1.18 µM. The inhibition at 25 µM in assay [4] is 80%.

In the case of `CCc1nn(C)c(CO/N=C/c2c(C)nn(C)c2Oc2cccc(C)c2)c1Cl`, the inhibition at 25 µM in assay [4] is below 80%.

Turning to `CCc1nn(C)c(CO/N=C\c2c(C)nn(C)c2Oc2ccc(OC(F)(F)F)cc2)c1Cl`, the inhibition at 25 µM in assay [4] was below 80%.

For `CCc1nn(C)c(CO/N=C/c2c(C)nn(C)c2Oc2ccc(F)cc2)c1Cl`, in assay [4], the inhibition at 25 µM is below 80%.

Consider `CCc1nn(C)c(CO/N=C/c2c(C)nn(C)c2Oc2ccc(C)cc2)c1Cl`, for which the inhibition at 25 µM in assay [4] was below 80%.

Turning to `CCc1nn(C)c(CO/N=C/c2c(C)nn(C)c2Oc2ccccc2Cl)c1Cl`, the inhibition at 25 µM in assay [4] is below 80%.

Turning to `Cc1nn(C)c(Oc2ccc(Cl)cc2)c1/C=N\OCc1c(Cl)c(-c2ccc(F)cc2)nn1C`, the IC50 in assay [1] worked out at 7.97 µM; in assay [2], 8.11 µM; in assay [3], 6.03 µM. In addition, in assay [4], the inhibition at 25 µM was 80%.

On to `CCc1nn(C)c(CO/N=C\c2c(C)nn(C)c2Oc2ccc(OC)cc2)c1Cl`, for which the inhibition at 25 µM in assay [4] was below 80%.

`Cc1nn(C)c(Oc2ccc(F)cc2)c1/C=N\OCc1c(Cl)c(-c2ccc(Cl)cc2)nn1C`: the results for the IC50 in assay [1], in assay [2] and in assay [3] were 3.23 µM, 4.43 µM and 7.25 µM, respectively. The inhibition at 25 µM in assay [4] came out at 80%.

On to `Cc1ccc(Oc2c(/C=N\OCc3c(Cl)c(-c4ccc(F)cc4)nn3C)c(C)nn2C)cc1`, for which the IC50 was found to be 5.23 µM in assay [1], 4.62 µM in assay [2] and 2.91 µM in assay [3]. In addition, the inhibition at 25 µM in assay [4] worked out at 80%.

In the case of `CCc1nn(C)c(CO/N=C/c2c(C)nn(C)c2Oc2ccc(Br)cc2)c1Cl`, the inhibition at 25 µM in assay [4] was below 80%.

As to `CCc1nn(C)c(CO/N=C/c2c(C)nn(C)c2Oc2ccccc2C)c1Cl`, the inhibition at 25 µM in assay [4] is below 80%.

Take `Cc1nn(C)c(Oc2ccc(OC(F)(F)F)cc2)c1/C=N\OCc1c(Cl)c(-c2ccc(Cl)cc2)nn1C`: the IC50 was 8.67 µM in assay [1], 3.22 µM in assay [2] and 3.02 µM in assay [3]. Also, the inhibition at 25 µM in assay [4] turned out to be 80%.

Turning to `Cc1nn(C)c(Oc2ccc(F)cc2)c1/C=N\OCc1c(Cl)c(-c2ccc(F)cc2)nn1C`, the 50% inhibitory concentration (IC50) in assay [1] turned out to be 6.64 µM; in assay [2], 7.08 µM; in assay [3] it was 8.02 µM. Also, the inhibition at 25 µM in assay [4] came out at 80%.

`Cc1nn(C)c(Oc2ccc(Cl)cc2)c1/C=N\OCc1c(Cl)c(-c2ccc(Cl)cc2)nn1C`: the IC50 in assay [1] was 6.82 µM; in assay [2], 7.51 µM; in assay [3], 4.67 µM. Moreover, the inhibition at 25 µM in assay [4] turned out to be 80%.

As to `O=c1[nH]cc(F)c(=O)[nH]1` [FLUOROURACIL], the IC50 in assay [1] was 37.8 µM; in assay [2], 34.4 µM; in assay [3] it was 29.5 µM.

In turn, `CCOC(=O)c1cc(-c2ccccc2)nn1Cc1ccc(Cl)nc1` gave an IC50 in assay [5] of 15.2 µM.

As for `CCc1nn(C)c(CO/N=C/c2c(C)nn(C)c2Oc2ccc(I)cc2)c1Cl`, in assay [4], the inhibition at 25 µM is below 80%.

In the case of `Cc1nn(C)c(Oc2ccc(OC(F)(F)F)cc2)c1/C=N\OCc1c(Cl)c(-c2ccc(F)cc2)nn1C`, the IC50 amounted to 5.21 µM in assay [1], 2.97 µM in assay [2] and 2.31 µM in assay [3]. The inhibition at 25 µM in assay [4] came to 80%.

For `CCc1nn(C)c(CO/N=C/c2c(C)nn(C)c2Oc2cccc(Cl)c2)c1Cl`, the inhibition at 25 µM in assay [4] is below 80%.

As to `COc1cccc2c1C(=O)c1c(O)c3c(c(O)c1C2=O)C[C@@](O)(C(=O)CO)C[C@@H]3O[C@H]1C[C@H](N)[C@H](O)[C@H](C)O1.Cl` [DOXORUBICIN HYDROCHLORIDE], the IC50 was found to be 2.67 µM in assay [1], 4.12 µM in assay [2] and 2.31 µM in assay [3]. Moreover, in assay [4], the inhibition at 25 µM came to 80%. In assay [6], the Activity came to 47.5%. Also, the result in assay [7] was Active.

As to `CCc1nn(C)c(CO/N=C/c2c(C)nn(C)c2Oc2ccc(Cl)cc2)c1Cl`, the inhibition at 25 µM in assay [4] was below 80%.

`CCc1nn(C)c(CO/N=C/c2c(C)nn(C)c2Oc2ccccc2F)c1Cl`: in assay [4], the inhibition at 25 µM was below 80%.

Consider `CCc1nn(C)c(CO/N=C/c2c(C)nn(C)c2Oc2ccccc2OC)c1Cl`, for which the inhibition at 25 µM in assay [4] was below 80%.

Turning to `Cc1nn(C)c(Oc2ccc(Br)cc2)c1/C=N\OCc1c(Cl)c(-c2ccc(Cl)cc2)nn1C`, the IC50 amounted to 7.13 µM in assay [1], 5.96 µM in assay [2] and 5.91 µM in assay [3]. Also, the inhibition at 25 µM in assay [4] turned out to be 80%.
